Measured values collected from several papers.
Lines come from different studies, so protocols differ. ≈ marks a conversion by molar mass, not a printed value.
Organism: Klebsiella pneumoniae
Effect on: microbial growth

| Compound | method | strain | MIC |
| --- | --- | --- | --- |
| Cc1c(NN=C(C#N)C2=NC(=O)CS2)c(=O)n(-c2ccccc2)n1C | broth dilution |  | 0.98 µg/mL (≈ 2.77 µM) |
| COC(=O)c1cc(-c2cccc(NC(=O)Nc3cccc(C#N)c3)c2)on1 | broth dilution | BAA1705 | > 64 µg/mL |
| CN[C@@H]1[C@H](O)[C@H](NC)[C@H]2O[C@@]3(O)C(=O)C[C@@H](C)O[C@H]3O[C@@H]2[C@H]1O | broth dilution | ATCC33495 | > 200 µg/mL |
| CCCCCCC#Cc1cncc(-c2nnc(Sc3ccc([N+](=O)[O-])cc3[N+](=O)[O-])n2C)c1 |  |  | ≥ 20 µg/mL |
| Fc1c(F)c(F)c(F)c(F)c1F |  | ATCC13883 | > 250 µg/mL |
| COC(=O)c1cc(-c2ccc(OC)c(NC(=O)Nc3ccc(Cl)c(Cl)c3)c2)on1 | broth dilution | BAA1705 | > 64 µg/mL |
| CCCCCCCCCC(=O)N[C@@H](Cc1c[nH]c2ccccc12)C(=O)N[C@H](CC(N)=O)C(=O)N[C@@H](CC(=O)O)C(=O)N[C@@H]1C(=O)NCC(=O)N[C@@H](CCCN)C(=O)N[C@@H](CC(=O)O)C(=O)N[C@H](C)C(=O)N[C@@H](CC(=O)O)C(=O)NCC(=O)N[C@H](CO)C(=O)N[C@@H]([C@H](C)CC(=O)O)C(=O)N[C@@H](CC(=O)c2ccccc2N)C(=O)O[C@@H]1C | broth dilution | ATCC10031 | > 64 µg/mL |
| Fc1c(F)c(F)c(-c2c(F)c(F)c(F)c(F)c2F)c(F)c1F |  | ATCC13883 | > 250 µg/mL |
| COC(=O)c1cc(-c2cccc(NC(=O)Nc3ccccc3C)c2)on1 | broth dilution | BAA1705 | > 64 µg/mL |
| CCCCCCC#Cc1cncc(-c2nnc(SCc3cc([N+](=O)[O-])cc([N+](=O)[O-])c3)n2C)c1 |  |  | ≥ 20 µg/mL |
